This is an account of results in ChEMBL document CHEMBL3872284, “Hydrazone Linker as a Useful Tool for Preparing Chimeric Peptide/Nonpeptide Bifunctional Compounds” (ACS Med Chem Lett, 2017).

Assay [1] addresses T1, Mu-type opioid receptor (Rattus norvegicus, UniProt P33535). The assay is described as follows: Displacement of [3H]DAMGO from MOR in Sprague-Dawley rat brain homogenate measured after 180 mins by scintillation counting analysis. The class given is tissue-based. Background: In a radioligand displacement assay an active substance lowers the binding of a labelled ligand.
In assay [2] the target is T2, Delta-type opioid receptor (Rattus norvegicus, UniProt P33533). Put plainly: Displacement of [3H]DELT2 from DOR in Sprague-Dawley rat brain homogenate measured after 180 mins by scintillation counting analysis. It counts as tissue-based.
T2 sequence (P33533 whole entry): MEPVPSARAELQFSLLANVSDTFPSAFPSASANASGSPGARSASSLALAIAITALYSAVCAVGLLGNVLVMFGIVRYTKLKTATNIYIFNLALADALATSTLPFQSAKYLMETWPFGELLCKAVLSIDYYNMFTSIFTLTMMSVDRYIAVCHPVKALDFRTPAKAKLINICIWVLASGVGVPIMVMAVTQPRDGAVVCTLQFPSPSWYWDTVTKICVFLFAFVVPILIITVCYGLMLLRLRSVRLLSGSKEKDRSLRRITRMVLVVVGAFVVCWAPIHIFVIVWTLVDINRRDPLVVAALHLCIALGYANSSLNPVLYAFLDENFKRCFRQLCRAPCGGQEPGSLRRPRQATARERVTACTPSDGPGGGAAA
Assay [3] relates to Mus musculus. The assay is described as follows: Analgesic activity in C57BL6 mouse assessed as increase in thermal stimulus-induced paw withdrawal latency at 48 umol/kg, iv measured after 30 mins by plantar test. The class given is functional, organism-based. The method in brief:
(§1)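 Heat-induced paw withdrawal (plantar test) after intravenous dosing. Readings taken over a time course to 120 min post-injection and expressed as % maximal possible effect (%MPE). n=6–8 animals per group, with morphine-treated animals as comparator and significance testing versus morphine.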

The subject of assay [4] is Rattus norvegicus. The assay is described as follows: Analgesic activity in Wistar rat assessed as increase in thermal stimulus-induced tail-flick latency at 12 nmol/kg administered intrathecally measured up to 60 mins. The class given is functional. An outline of the steps: (§2)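 Intrathecal injection followed by tail-flick testing at 5 to 120 min post-injection. Responses expressed as % maximal possible effect (%MPE). Doses given in nmol/kg. n=6–8 animals per group, with a morphine group and statistics versus morphine.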
On the technique in general: Thermal pain tests record how soon the animal reacts.

In assay [5] the target is T1, Mu-type opioid receptor. The assay is described as follows: Displacement of [3H]DAMGO from MOR in rat brain homogenate measured after 60 mins by microbeta scintillation counting analysis. The class given is tissue-based.
The target in assay [6] is T2, Delta-type opioid receptor. The assay is described as follows: Displacement of [3H]DELT2 from DOR in rat brain homogenate measured after 60 mins by microbeta scintillation counting analysis. It counts as tissue-based.
In assay [7] the target is Substance-P receptor (Rattus norvegicus, UniProt P14600). Put plainly: Displacement of [Leu-3,4,5-3H(N)]-Substance P from NK1 receptor in rat brain homogenate measured after 60 mins by microbeta scintillation counting analysis. The class given is tissue-based.
Sequence of Substance-P receptor (P14600 whole entry): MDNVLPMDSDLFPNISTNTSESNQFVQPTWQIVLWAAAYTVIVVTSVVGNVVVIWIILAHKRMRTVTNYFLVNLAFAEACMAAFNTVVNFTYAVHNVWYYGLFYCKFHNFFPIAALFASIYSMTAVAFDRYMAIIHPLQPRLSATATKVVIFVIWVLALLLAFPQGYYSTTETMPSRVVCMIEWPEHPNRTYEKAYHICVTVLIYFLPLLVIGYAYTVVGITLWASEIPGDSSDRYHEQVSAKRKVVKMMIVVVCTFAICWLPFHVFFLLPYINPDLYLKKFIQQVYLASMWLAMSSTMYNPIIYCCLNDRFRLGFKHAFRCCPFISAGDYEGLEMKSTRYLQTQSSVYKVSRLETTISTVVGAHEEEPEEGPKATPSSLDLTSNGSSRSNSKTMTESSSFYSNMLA
Assay [8] concerns Mus musculus. The assay is described as follows: Analgesic activity in C57BL6 mouse assessed as effect on thermal stimulus-induced paw withdrawal latency at 80 umol/kg, iv measured after 30 mins by plantar test relative to control. It counts as functional. The method in brief: as §1
Assay [9] deals with Mus musculus. Put plainly: Analgesic activity in C57BL6 mouse assessed as effect on thermal stimulus-induced tail-flick latency at 20 to 80 umol/kg, iv measured after 5 mins. It counts as functional. An outline of the steps:
(§3)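 Tail-flick test after intravenous injection. Latencies recorded at time points from 5 to 120 min post-dose and converted to % maximal possible effect (%MPE). Groups of n=6–8 animals, compared against a morphine-treated group.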

Assay [10] deals with Mus musculus. Put plainly: Analgesic activity in C57BL6 mouse assessed as effect on thermal stimulus-induced tail-flick latency at 80 umol/kg, iv measured up to 30 mins relative to control. The class given is functional. The method in brief:
as §3

The subject of assay [11] is Mus musculus. The assay is described as follows: Analgesic activity in C57BL6 mouse assessed as effect on thermal stimulus-induced tail-flick latency at 80 umol/kg, iv measured after 60 mins relative to control. It counts as functional. The method in brief: as §3
Assay [12] relates to Mus musculus. The assay is described as follows: Analgesic activity in C57BL6 mouse assessed as effect on thermal stimulus-induced tail-flick latency at 80 umol/kg, iv measured after 120 mins relative to control. It counts as functional. The method in brief:
as §3

Assay [13] relates to Rattus norvegicus. The assay is described as follows: Analgesic activity in Wistar rat assessed as effect on thermal stimulus-induced tail-flick latency at 2 nmol/kg administered intrathecally measured after 15 mins relative to control. The class given is functional. The method in brief:
as §2

Activity calls are given as the source filed them. The rule behind the calls is not given here.

T1 sequence (P33535 whole entry): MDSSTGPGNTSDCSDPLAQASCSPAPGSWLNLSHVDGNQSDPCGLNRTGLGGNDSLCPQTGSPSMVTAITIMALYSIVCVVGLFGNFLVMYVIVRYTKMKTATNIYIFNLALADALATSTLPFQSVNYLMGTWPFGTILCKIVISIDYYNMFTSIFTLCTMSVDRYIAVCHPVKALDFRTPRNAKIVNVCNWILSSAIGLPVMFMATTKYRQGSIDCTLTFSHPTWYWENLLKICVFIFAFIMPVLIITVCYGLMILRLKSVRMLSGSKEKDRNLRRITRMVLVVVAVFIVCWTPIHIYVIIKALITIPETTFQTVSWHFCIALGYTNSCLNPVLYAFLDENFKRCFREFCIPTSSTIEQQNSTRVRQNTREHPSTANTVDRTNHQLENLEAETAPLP

Take `C[C@@H](NC(=O)[C@@H](N)Cc1ccc(O)cc1)C(=O)NCC(=O)N[C@@H](Cc1ccccc1)C(=O)NN`: the IC50 turned out to be 0.0047 µM in assay [1] and 0.23 µM in assay [2].
Take `C[C@@H](NC(=O)[C@@H](N)Cc1ccc(O)cc1)C(=O)NCC(=O)N[C@@H](Cc1ccccc1)C(=O)NNC(=O)[C@@H](N)Cc1ccccc1`: the IC50 was found to be 0.00074 µM in [1] and 0.015 µM in [2].
Take `CN1CC[C@]23c4c5ccc(O)c4O[C@H]2[C@@H](O)C=C[C@H]3[C@H]1C5`: the result in [3] and in assay [4] was Active.
As for `C[C@@H](NC(=O)[C@@H](N)Cc1ccc(O)cc1)C(=O)NCC(=O)N[C@@H](Cc1ccccc1)C(=O)N/N=C/c1cc(C(F)(F)F)cc(C(F)(F)F)c1.O=C(O)C(F)(F)F`, the IC50 was found to be 0.0127 µM in [5], 0.0742 µM in assay [6] and 0.00424 µM in assay [7]. In addition, the MPE in [8] is reported as 75.41%; in assay [9], 84.81%; in assay [10] it was 94.26%; in assay [11] it was 69.84%; in [12], 16.84%; in assay [13] it was 80.31%.

The IC50 is the concentration needed to halve the response being measured. Low readings indicate inhibition by little substance, high ones a need for much substance.
